Calls of active or inactive are those of the source. The rule behind the calls is not given here.
Tests used:
[1] = tested on: HepG2; assay: Cytotoxicity against human HepG2 cells incubated for 48 hrs by MTT assay; format: functional, cell-based; conditions: HepG2, 48 h
Summary of the method: (§1)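 Cells were grown in RPMI-1640 with 10% heat-inactivated FCS at 37 °C under 5% CO₂, seeded at 5 × 10³ per well and left 24 h. Compounds in DMSO were diluted in medium to 0.5% final DMSO; controls received 0.5% DMSO. Exposure was 24–72 h, followed by MTT for 4 h, formazan dissolved in DMSO, and A570. Six wells per sample; IC₅₀ taken at 50% inhibition; ≥3 repeats.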

[2] = tested on: BGC-823; assay: Cell cycle arrest in human BGC823 cells assessed as accumulation of cells at subG0/G1 phase incubated for 24 to 72 hrs by propidium iodide staining based flow cytometry; format: functional
Summary of the method: (§2)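 BGC-823 cells were exposed to 20 µM for 24, 48 or 72 h, or to 10, 20 or 40 µM for 48 h. About 10⁶ cells were harvested and stained with propidium iodide using a cell cycle kit, then analysed by flow cytometry. Percentages were read for sub-G0/G1, G0/G1, S and G2/M. Each experiment was run at least three times; mean ± SD.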

[3] = tested on: BGC-823; assay: Induction of apoptosis in human BGC823 cells assessed as late apoptotic cell population at 30 uM by annexinV/propidium iodide staining (reference value: 2.1%); format: functional
[4] = tested on: BGC-823; assay: Reduction in survivin protein expression in human BGC823 cells at 10 uM incubated for 48 hrs by Western blotting; format: functional
Summary of the method: (§3)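 BGC-823 cells were treated with 10, 20 or 40 µM for 48 h, detached with trypsin/EDTA, and more than 10⁶ cells were lysed. Protein was quantified by Bradford, and 150–200 µg per lane was run on 12.5% SDS-PAGE and transferred to PVDF. Antibodies: Survivin 1:1000, Bcl-2 1:200, β-actin 1:1000; HRP secondary 1 h; ECL detection. Expression was quantified relative to control.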

[5] = tested on: Mus musculus; assay: Toxicity in human BGC823 cells xenografted nude mouse assessed as body weight changes at 30 mg/kg, iv treated 4 times on day 1, 4, 7 and 10 post tumor implant (reference value: 20.54 +/- 1.45 grams); format: organism-based, BGC-823; set-up: dose 30 mg/kg, route intravenous; conditions: in vivo
Summary of the method: (§4)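 Nude mice (male, 5 weeks, 18–22 g) carried subcutaneous BGC-823 xenografts from 1 × 10⁷ cells. Dosing started at about 200 mm³ tumour volume, with eight mice per group. Each dose was 0.2 mL given iv; the saline control received 0.9% saline. Body weight was recorded on days 1, 4, 7, 10, 13 and 16 of treatment and reported as mean ± SD, n = 8.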

[6] = tested on: BGC-823; assay: Reduction in survivin protein expression in human BGC823 cells at 20 uM incubated for 48 hrs by Western blotting; format: functional; summary of the method: as §3
[7] = tested on: BGC-823; assay: Cytotoxicity against human BGC823 cells by MTT assay; format: functional, cell-based; summary of the method: as §1
[8] = Cytotoxicity against human GES-1 cells incubated for 48 hrs by MTT assay; format: cell-based; conditions: GES1, 48 h; summary of the method: as §1
[9] = tested on: BGC-823; assay: Induction of apoptosis in human BGC823 cells assessed as late apoptotic cell population at 20 uM by annexinV/propidium iodide staining (reference value: 2.1%); format: functional
[10] = tested on: Mus musculus; assay: Toxicity in human BGC823 cells xenografted nude mouse assessed as body weight changes at 6 mg/kg, iv treated 5 times on day 1, 4, 7, 10 and day 13 post tumor implant (reference value: 20.21 +/- 1.83 grams); format: organism-based, BGC-823; set-up: dose 6 mg/kg, route intravenous; conditions: in vivo; summary of the method: as §4
[11] = tested on: BGC-823; assay: Induction of cell shrinkage in human BGC823 cells at 30 uM incubated for 48 hrs by MTT assay; format: functional, cell-based
[12] = tested on: BGC-823; assay: Antitumor activity against human BGC823 cells xenografted in nude mouse assessed as reduction in tumor volume at 30 mg/kg, iv dosed 5 times; format: functional; set-up: scale not given: the % may be the effect or the level left
Summary of the method: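 Male nude mice (5 weeks, 18–22 g) inoculated subcutaneously with 1 × 10⁷ BGC-823 cells. At about 200 mm³ tumours, animals were randomised into four groups of eight. Each received 0.2 mL iv by tail vein; controls got 0.9% saline. Tumour volume was measured daily as 0.5 × length × width²; tumours were weighed at the end. Values are mean ± SD, n = 8.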

[13] = tested on: BGC-823; assay: Induction of apoptosis in human BGC823 cells assessed as late apoptotic cell population at 40 uM by annexinV/propidium iodide staining (reference value: 2.1%); format: functional
[14] = tested on: Mus musculus; assay: Toxicity in human BGC823 cells xenografted nude mouse assessed as body weight changes at 6 mg/kg, iv treated […] on day 1, 4, 7, 10, 13 and day 16 post tumor implant (reference value: 20.12 +/- 1.52 grams); format: organism-based, BGC-823; set-up: dose 6 mg/kg, route intravenous; conditions: in vivo
[15] = tested on: BGC-823; assay: Induction of apoptosis in human BGC823 cells assessed as early apoptotic cell population at 10 uM by annexinV/propidium iodide staining (reference value: 1.9%); format: functional
[16] = tested on: BGC-823; assay: Reduction in survivin protein expression in human BGC823 cells at 40 uM incubated for 48 hrs by Western blotting; format: functional; summary of the method: as §3
[17] = tested on: BGC-823; assay: Induction of apoptosis in human BGC823 cells assessed as viable cell population at 30 uM by annexinV/propidium iodide staining (reference value: 95.5%); format: functional
[18] = tested on: BGC-823; assay: Induction of apoptosis in human BGC823 cells assessed as late apoptotic cell population at 10 uM by annexinV/propidium iodide staining (reference value: 2.1%); format: functional
[19] = tested on: Mus musculus; assay: Toxicity in human BGC823 cells xenografted nude mouse assessed as body weight changes at 30 mg/kg, iv treated 3 times on day 1, day 4 and day 7 post tumor implant (reference value: 20.79 +/- 1.29 grams); format: organism-based, BGC-823; set-up: dose 30 mg/kg, route intravenous; conditions: in vivo; summary of the method: as §4
[20] = tested on: BGC-823; assay: Induction of apoptosis in human BGC823 cells assessed as necrotic damaged cell population at 30 uM by annexinV/propidium iodide staining (reference value: 0.5%; format: functional
[21] = tested on: BGC-823; assay: Induction of apoptosis in human BGC823 cells assessed as necrotic damaged cell population at 10 uM by annexinV/propidium iodide staining (reference value: 0.5%; format: functional
[22] = tested on: BGC-823; assay: Reduction in BCL-2 protein expression in human BGC823 cells at 1o to 40 uM incubated for 48 hrs by Western blotting; format: functional, cell-based; summary of the method: as §3
[23] = tested on: BGC-823; assay: Cell cycle arrest in human BGC823 cells assessed as accumulation of cells at subG0/G1 phase at 40 uM incubated by propidium iodide staining based flow cytometry (Rvb= 0.66%); format: functional; conditions: TDE = time-dependent effect; summary of the method: as §2
[24] = tested on: BGC-823; assay: Reduction in survivin protein expression in human BGC823 cells incubated for 48 hrs by Western blotting; format: functional, cell-based; summary of the method: as §3
[25] = tested on: BGC-823; assay: Induction of apoptosis in human BGC823 cells assessed as necrotic damaged cell population at 40 uM by annexinV/propidium iodide staining (reference value: 0.5%; format: functional
[26] = tested on: BGC-823; assay: Induction of apoptosis in human BGC823 cells assessed as early apoptotic cell population at 40 uM by annexinV/propidium iodide staining (reference value: 1.9%); format: functional

With `CC(=O)O[C@H]1CC[C@]2(C)[C@H]3CC=C4[C@@H]5[C@@H](C)[C@H](C)CC[C@]5(C(=O)OCC(O)CO)CC[C@@]4(C)[C@]3(C)CC[C@H]2C1(C)C` (stereo partly specified) the IC50 [1] was 27.5 µM, the Activity [2] was “Dose-dependent effect” and the Activity [3] was 29%. It also gave an Activity [4] of 37.6%, an Activity [5] of 19.16 g and an Activity [6] of 43.1%. It also gave an IC50 [7] of 15.7 µM, an IC50 [8] of 155 µM and an Activity [9] of 2.3%. The Activity [10] was 20.07 g, the Activity [11] was “Active” and the Activity [12] was 41.9%. It also gave an Activity [13] of 89.5%, an Activity [14] of 20.09 g and an Activity [15] of 4.5%. For the same molecule, the Activity [16] was 53.1%, the Activity [17] was 19.4% and the Activity [18] was 2.6%. The Activity [19] was 19.29 g, the Activity [20] was 6.5% and the Activity [21] was 0.2%. For the same molecule, the Activity [22] was “Active”, the Activity [23] was “tde” and the Activity [24] was “Dose-dependent effect”. The Activity [25] was 2.3% and the Activity [26] was 7.4%.

Reference: ChEMBL document CHEMBL2150886, “Synthesis of [3β-acetoxy-urs-12-en-28-oyl]-1-monoglyceride and investigation on its anti tumor effects against BGC-823” (Bioorg Med Chem, 2011)
